Source: ChEMBL document CHEMBL3046428, “Isolation, characterization and antifungal activity of major constituents of the Himalayan lichen Parmelia reticulata Tayl” (2011)
≈ marks a conversion by molar mass, not a printed value.

Tests used:
Type in all cases: functional
Athelia rolfsii [1] = assay: Antifungal activity against Athelia rolfsii assessed as growth inhibition at 31 ug/ml by poisoned food technique; details: Agroathelia rolfsii
Procedure, shortened: (§1)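 Poisoned-food assay on potato dextrose agar: test material is dissolved and diluted in acetone and mixed into the medium before pouring, with an acetone-only control. A 5 mm mycelial disk is cut from the growing edge of a 2-week-old colony and placed inoculum-down at the plate centre. Plates are incubated at 28 °C until control growth is nearly complete. Colony diameter is measured, and % inhibition = (C−T)/C×100. Four replicates give the mean.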

Pythium aphanidermatum [2] = assay: Antifungal activity against Pythium aphanidermatum assessed as growth inhibition at 31 ug/ml by poisoned food technique; procedure, shortened: as §1
Fusarium udum [3] = assay: Antifungal activity against Fusarium udum assessed as growth inhibition at 31 ug/ml by poisoned food technique; procedure, shortened: as §1
Athelia rolfsii [4] = assay: Antifungal activity against Athelia rolfsii assessed as growth inhibition by poisoned food technique; details: Agroathelia rolfsii; read-out: ED50 (the source's name)
Procedure, shortened: (§2)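 ED50 from poisoned-food growth inhibition on PDA at 250, 125 and 62.5 μg/mL in medium, with an acetone control. Plates were inoculated with a 5 mm mycelial disc, incubated at 28 °C, and colony diameter was measured in quadruplicate. Percent inhibition was corrected by Abbott's formula, using a correction factor from the 9 cm dish diameter, and ED50 (μg/mL) was derived by probit analysis.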

Rhizoctonia solani [5] = assay: Antifungal activity against Rhizoctonia solani assessed as growth inhibition by poisoned food technique; details: read-out: ED50 (the source's name); procedure, shortened: as §2
Athelia rolfsii [6] = assay: Antifungal activity against Athelia rolfsii assessed as growth inhibition at 15.50 ug/ml by poisoned food technique; details: Agroathelia rolfsii; procedure, shortened: as §1
Athelia rolfsii [7] = assay: Antifungal activity against Athelia rolfsii assessed as growth inhibition at 7.25 ug/ml by poisoned food technique; details: Agroathelia rolfsii; procedure, shortened: as §1
Rhizoctonia solani [8] = assay: Antifungal activity against Rhizoctonia solani assessed as growth inhibition at 7.25 ug/ml by poisoned food technique; procedure, shortened: as §1
Pythium aphanidermatum [9] = assay: Antifungal activity against Pythium aphanidermatum assessed as growth inhibition by poisoned food technique; details: read-out: ED50 (the source's name); procedure, shortened: as §2
[10] = tested on: Globisporangium debaryanum; assay: Antifungal activity against Pythium debaryanum assessed as growth inhibition by poisoned food technique; details: read-out: ED50 (the source's name); procedure, shortened: as §2
[11] = tested on: Globisporangium debaryanum; assay: Antifungal activity against Pythium debaryanum assessed as growth inhibition at 15.50 ug/ml by poisoned food technique; procedure, shortened: as §1
Macrophomina phaseolina [12] = assay: Antifungal activity against Rhizoctonia bataticola assessed as growth inhibition by poisoned food technique; details: read-out: ED50 (the source's name); procedure, shortened: as §2
Pythium aphanidermatum [13] = assay: Antifungal activity against Pythium aphanidermatum assessed as growth inhibition at 15.50 ug/ml by poisoned food technique; procedure, shortened: as §1
Rhizoctonia solani [14] = assay: Antifungal activity against Rhizoctonia solani assessed as growth inhibition at 31 ug/ml by poisoned food technique; procedure, shortened: as §1
Macrophomina phaseolina [15] = assay: Antifungal activity against Rhizoctonia bataticola assessed as growth inhibition at 31 ug/ml by poisoned food technique; procedure, shortened: as §1
Rhizoctonia solani [16] = assay: Antifungal activity against Rhizoctonia solani assessed as growth inhibition at 15.50 ug/ml by poisoned food technique; procedure, shortened: as §1
Pythium aphanidermatum [17] = assay: Antifungal activity against Pythium aphanidermatum assessed as growth inhibition at 7.25 ug/ml by poisoned food technique; procedure, shortened: as §1
[18] = tested on: Globisporangium debaryanum; assay: Antifungal activity against Pythium debaryanum assessed as growth inhibition at 31 ug/ml by poisoned food technique; procedure, shortened: as §1
Macrophomina phaseolina [19] = assay: Antifungal activity against Rhizoctonia bataticola assessed as growth inhibition at 7.25 ug/ml by poisoned food technique; procedure, shortened: as §1
[20] = tested on: Globisporangium debaryanum; assay: Antifungal activity against Pythium debaryanum assessed as growth inhibition at 7.25 ug/ml by poisoned food technique; procedure, shortened: as §1
Fusarium udum [21] = assay: Antifungal activity against Fusarium udum assessed as growth inhibition at 15.50 ug/ml by poisoned food technique; procedure, shortened: as §1
Fusarium udum [22] = assay: Antifungal activity against Fusarium udum assessed as growth inhibition by poisoned food technique; details: read-out: ED50 (the source's name); procedure, shortened: as §2
Fusarium udum [23] = assay: Antifungal activity against Fusarium udum assessed as growth inhibition at 7.25 ug/ml by poisoned food technique; procedure, shortened: as §1
Macrophomina phaseolina [24] = assay: Antifungal activity against Rhizoctonia bataticola assessed as growth inhibition at 15.50 ug/ml by poisoned food technique; procedure, shortened: as §1
Rhizoctonia solani [25] = assay: Antifungal activity against Rhizoctonia solani assessed as growth inhibition at 125 ug/ml by poisoned food technique
Procedure, shortened: (§3)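 Poisoned-food assay on PDA. Test material was diluted in acetone and mixed into molten medium at final 250, 125 or 62.5 μg/mL, with 1 mL acetone as control. Plates received a 5 mm mycelial disc from the front of a 2-week-old colony and were incubated at 28 °C until control growth was nearly complete. Colony diameter was measured, giving %I = (C−T)/C×100. Mean ± SD of four replicates.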

Athelia rolfsii [26] = assay: Antifungal activity against Athelia rolfsii assessed as growth inhibition at 250 ug/ml by poisoned food technique; details: Agroathelia rolfsii; procedure, shortened: as §3
Fusarium udum [27] = assay: Antifungal activity against Fusarium udum assessed as growth inhibition at 62.5 ug/ml by poisoned food technique; procedure, shortened: as §3
Pythium aphanidermatum [28] = assay: Antifungal activity against Pythium aphanidermatum assessed as growth inhibition at 250 ug/ml by poisoned food technique; procedure, shortened: as §3
Rhizoctonia solani [29] = assay: Antifungal activity against Rhizoctonia solani assessed as growth inhibition at 62.5 ug/ml by poisoned food technique; procedure, shortened: as §3
Fusarium udum [30] = assay: Antifungal activity against Fusarium udum assessed as growth inhibition at 125 ug/ml by poisoned food technique; procedure, shortened: as §3
Macrophomina phaseolina [31] = assay: Antifungal activity against Rhizoctonia bataticola assessed as growth inhibition at 250 ug/ml by poisoned food technique; procedure, shortened: as §3
Athelia rolfsii [32] = assay: Antifungal activity against Athelia rolfsii assessed as growth inhibition at 62.5 ug/ml by poisoned food technique; details: Agroathelia rolfsii; procedure, shortened: as §3
Pythium aphanidermatum [33] = assay: Antifungal activity against Pythium aphanidermatum assessed as growth inhibition at 125 ug/ml by poisoned food technique; procedure, shortened: as §3
Macrophomina phaseolina [34] = assay: Antifungal activity against Rhizoctonia bataticola assessed as growth inhibition at 62.5 ug/ml by poisoned food technique; procedure, shortened: as §3
Macrophomina phaseolina [35] = assay: Antifungal activity against Rhizoctonia bataticola assessed as growth inhibition at 125 ug/ml by poisoned food technique; procedure, shortened: as §3
Fusarium udum [36] = assay: Antifungal activity against Fusarium udum assessed as growth inhibition at 250 ug/ml by poisoned food technique; procedure, shortened: as §3
Athelia rolfsii [37] = assay: Antifungal activity against Athelia rolfsii assessed as growth inhibition at 125 ug/ml by poisoned food technique; details: Agroathelia rolfsii; procedure, shortened: as §3
[38] = tested on: Globisporangium debaryanum; assay: Antifungal activity against Pythium debaryanum assessed as growth inhibition at 250 ug/ml by poisoned food technique; procedure, shortened: as §3
[39] = tested on: Globisporangium debaryanum; assay: Antifungal activity against Pythium debaryanum assessed as growth inhibition at 125 ug/ml by poisoned food technique; procedure, shortened: as §3
Pythium aphanidermatum [40] = assay: Antifungal activity against Pythium aphanidermatum assessed as growth inhibition at 62.5 ug/ml by poisoned food technique; procedure, shortened: as §3
[41] = tested on: Globisporangium debaryanum; assay: Antifungal activity against Pythium debaryanum assessed as growth inhibition at 62.5 ug/ml by poisoned food technique; procedure, shortened: as §3
Rhizoctonia solani [42] = assay: Antifungal activity against Rhizoctonia solani assessed as growth inhibition at 250 ug/ml by poisoned food technique; procedure, shortened: as §3

Row | Compound | EC50 (Athelia rolfsii [4]) [µg/mL] | EC50 (Rhizoctonia solani [5]) [µg/mL] | EC50 (Pythium aphanidermatum [9]) [µg/mL] | EC50 [10] [µg/mL] | EC50 (Macrophomina phaseolina [12]) [µg/mL] | EC50 (Fusarium udum [22]) [µg/mL] | inhibition at 125 µg/mL (Rhizoctonia solani [25]) [%] | inhibition at 250 µg/mL (Athelia rolfsii [26]) [%] | inhibition at 62.5 µg/mL (Fusarium udum [27]) [%] | inhibition at 250 µg/mL (Pythium aphanidermatum [28]) [%] | inhibition at 62.5 µg/mL (Rhizoctonia solani [29]) [%] | inhibition at 125 µg/mL (Fusarium udum [30]) [%] | inhibition at 250 µg/mL (Macrophomina phaseolina [31]) [%] | inhibition at 62.5 µg/mL (Athelia rolfsii [32]) [%] | inhibition at 125 µg/mL (Pythium aphanidermatum [33]) [%] | inhibition at 62.5 µg/mL (Macrophomina phaseolina [34]) [%] | inhibition at 125 µg/mL (Macrophomina phaseolina [35]) [%] | inhibition at 250 µg/mL (Fusarium udum [36]) [%] | inhibition at 125 µg/mL (Athelia rolfsii [37]) [%] | inhibition at 250 µg/mL [38] [%] | also measured
1 | CCCCC(O)(Cn1cncn1)c1ccc(Cl)cc1Cl (stereo not given) [HEXACONAZOLE] | 13.4 (≈ 42.7 µM) | 18.3 (≈ 58.2 µM) | 22.1 (≈ 70.2 µM) | 25.9 (≈ 82.5 µM) | 4.4 (≈ 14 µM) | 22 (≈ 70 µM) |  |  |  |  |  |  |  |  |  |  |  |  |  |  | inhibition at 31 µg/mL (Athelia rolfsii [1]): 90.7%; inhibition at 31 µg/mL (Pythium aphanidermatum [2]): 65.3%; inhibition at 31 µg/mL (Fusarium udum [3]): 70%; inhibition at 15.5 µg/mL (Athelia rolfsii [6]): 45.3%; inhibition at 7.25 µg/mL (Athelia rolfsii [7]): 28.2%; inhibition at 7.25 µg/mL (Rhizoctonia solani [8]): 20.6%; inhibition at 15.5 µg/mL [11]: 26.3%; inhibition at 15.5 µg/mL (Pythium aphanidermatum [13]): 32.7%; inhibition at 31 µg/mL (Rhizoctonia solani [14]): 72.6%; inhibition at 31 µg/mL (Macrophomina phaseolina [15]): 87%; inhibition at 15.5 µg/mL (Rhizoctonia solani [16]): 38.2%; inhibition at 7.25 µg/mL (Pythium aphanidermatum [17]): 14.1%; inhibition at 31 µg/mL [18]: 59.2%; inhibition at 7.25 µg/mL (Macrophomina phaseolina [19]): 60.1%; inhibition at 7.25 µg/mL [20]: 11.1%; inhibition at 15.5 µg/mL (Fusarium udum [21]): 23.7%; inhibition at 7.25 µg/mL (Fusarium udum [23]): 18.6%; inhibition at 15.5 µg/mL (Macrophomina phaseolina [24]): 73.2%
2 | COc1cc(C)c2c(=O)c3c(O)cc(OC)cc3oc2c1 [LICHEXANTHONE] | 273 (≈ 955 µM) | 202 (≈ 707 µM) | 174 (≈ 608 µM) | 149 (≈ 520 µM) | 134 (≈ 467 µM) | 151 (≈ 528 µM) | 29.4 | 37.3 | 20.3 | 42.7 | 19.6 | 24.5 | 50 | 16.7 | 23.4 | 11.4 | 30.3 | 53.3 | 23.2 | 42 | inhibition at 125 µg/mL [39]: 28.4%; inhibition at 62.5 µg/mL (Pythium aphanidermatum [40]): 13%; inhibition at 62.5 µg/mL [41]: 9.03%; inhibition at 250 µg/mL (Rhizoctonia solani [42]): 41%
3 | COC(=O)c1c(C)cc(O)c(C=O)c1O [METHYL HAEMATOMMATE] | 60.3 (≈ 287 µM) | 50.5 (≈ 240 µM) | 90.6 (≈ 431 µM) | 88.2 (≈ 420 µM) | 52.9 (≈ 252 µM) | 71.2 (≈ 339 µM) | 72.6 | 89.2 | 46.5 | 69.3 | 50.6 | 50.5 | 78.2 | 44.2 | 46.4 | 53.1 | 61.4 | 67.3 | 66.6 | 71.3 | inhibition at 125 µg/mL [39]: 47.3%; inhibition at 62.5 µg/mL (Pythium aphanidermatum [40]): 24.4%; inhibition at 62.5 µg/mL [41]: 34%; inhibition at 250 µg/mL (Rhizoctonia solani [42]): 81.7%
4 | CCOC(=O)c1c(C)cc(O)cc1O [ORSELLINIC ACID, ETHYL ESTER] | 82.7 (≈ 421 µM) | 58.3 (≈ 297 µM) | 86.9 (≈ 443 µM) | 72.5 (≈ 370 µM) | 114 (≈ 580 µM) | 98.2 (≈ 501 µM) | 68.1 | 78 | 17.3 | 83.3 | 44.4 | 32.5 | 67.2 | 28.3 | 50.4 | 16.4 | 28 | 79.4 | 50.5 | 91.4 | inhibition at 125 µg/mL [39]: 61.2%; inhibition at 62.5 µg/mL (Pythium aphanidermatum [40]): 18.5%; inhibition at 62.5 µg/mL [41]: 28.3%; inhibition at 250 µg/mL (Rhizoctonia solani [42]): 90.4%
5 | Cc1cc(O)c(C=O)c2c1C(=O)Oc1c(CO)c(O)c3c(c1O2)C(O)OC3=O (stereo not given) [SLAZINIC ACID] | 164 (≈ 423 µM) | 179 (≈ 462 µM) | 121 (≈ 312 µM) | 151 (≈ 388 µM) | 161 (≈ 416 µM) | 88.2 (≈ 227 µM) | 30.2 | 38.2 | 31 | 61 | 22.1 | 50.1 | 41.2 | 5.93 | 25.5 | 9 | 26.8 | 67 | 21 | 43.5 | inhibition at 125 µg/mL [39]: 28.1%; inhibition at 62.5 µg/mL (Pythium aphanidermatum [40]): 11.1%; inhibition at 62.5 µg/mL [41]: 11.9%; inhibition at 250 µg/mL (Rhizoctonia solani [42]): 45.2%
